Results pooled from the literature.
Protocols differ between the studies behind these lines.
Target: SRSF protein kinase 1 (SRPK1, Homo sapiens, UniProt Q96SB4)

Compound	observed	technique	tested at	remaining binding [%]
CN(C)c1nccc(-c2cnn3ncccc23)n1	binding	–	1 µM	100
FC(F)(F)Oc1cccc(-c2cnc3ccc(-c4ccncc4)nn23)c1	binding	competition with immobilised ligand	5 µM	70
C[C@@H]1CCN(c2nccc(-c3cnn4ncccc34)n2)C1	binding	–	1 µM	98
CCN1CCN(Cc2ccc(C(=O)Nc3ccc(C)c(Oc4ccc5c(c4)CC(=O)N5)c3)cc2C(F)(F)F)CC1	binding	competition with immobilised ligand	1 µM	98
CNC(=O)[C@@H]1CC[C@@H](n2c(-c3ccc4cnccc4c3)nc3ccc(C(=O)NCc4cccc(C(N)=O)c4)cc32)C1	binding	competition with immobilised ligand	1 µM	79
CNCc1ccccc1-c1csc([C@H](C)Nc2nc(C)nc3cc(OC)c(OC)cc23)c1	cell-free assay	competition with immobilised ligand	1 µM	100
Cc1cnc(Nc2ccc(C(=O)N3CCC(N4CCCC4)CC3)cc2)nc1-c1cc2ccccc2s1	binding	competition with immobilised ligand	1 µM	100
CN(c1nccc(-c2cnn3ncccc23)n1)C1CC1	binding	–	1 µM	88
N#Cc1ccc(Nc2ccc3[nH]c(=O)[nH]c3c2)c(Cl)c1	cell-free assay	competition with immobilised ligand	1 µM	95
N[C@H]1CCN(c2nccc(-c3cnn4ncccc34)n2)C1	binding	–	1 µM	84
C=CC(=O)N1CCC(C(=O)NCC(=O)N2CCN(c3nc(-c4cnc(N)nc4C(F)F)nc(N4CCOCC4)n3)CC2)CC1	binding	competition with immobilised ligand	1 µM	75
O=C(NCCCN1CCOCC1)c1ccc(Nc2nccc(-c3cc4ccccc4s3)n2)cc1	binding	competition with immobilised ligand	1 µM	100
O=C(Nc1c[nH]nc1C(=O)NC1CCNCC1)c1cc(F)cc(F)c1	binding	competition with immobilised ligand	1 µM	100
Cc1noc([C@H]2C[C@@H](c3ccc(C(F)(F)F)cc3)CN(C(=O)N3CCS(=O)(=O)C3)C2)n1	cell-free assay	competition with immobilised ligand	1 µM	100
F[C@@H]1CCN(c2nccc(-c3cnn4ncccc34)n2)C1	binding	–	1 µM	100
O=C(Nc1cccnn1)N1CC(C/C=C/c2cncc(Oc3ccc(C(F)(F)F)cn3)n2)C1	cell-free assay	competition with immobilised ligand	1 µM	82
COc1cnc(Nc2cccc(S(N)(=O)=O)c2)nc1N1CCN(c2ccccc2)C(=O)C1	binding	competition with immobilised ligand	1 µM	100
CNC(=O)Nc1ccc2c(c1)[C@@]1(CC2)OC(=O)N(CC(=O)N(Cc2ccc(F)cc2)[C@@H](C)C(F)(F)F)C1=O	cell-free assay	competition with immobilised ligand	1 µM	100
CN(C)c1nccc(-c2cnc3ncccn23)n1	binding	–	1 µM	82
O=C(c1ccc(Nc2ncc(Cl)c(-c3cc4ccccc4s3)n2)cc1)N1CCC(N2CCCC2)CC1	binding	competition with immobilised ligand	1 µM	100
CCOCCn1cc(C(=O)Nc2ccc(-n3nc(-c4cccnc4)cc3C(F)(F)F)cn2)ccc1=O	cell-free assay	competition with immobilised ligand	1 µM	98
